From ChEMBL document CHEMBL1821569, “Synthesis of novel 1,2,5-trisubstituted benzimidazoles as potential antitumor agents” (2011)

Tests used:
Format in all cases: functional
HOP-62 = test: Antitumor activity against human HOP62 cells after 48 hrs by SRB assay; conditions: HOP-62, 48 h
How it was run: (§1)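 NCI 60-cell-line secondary screen. Cells were exposed continuously to drug for 48 h at five concentration levels (100, 10, 1.0, 0.1 and 0.01). Growth was estimated by sulforhodamine B protein staining. GI50 is the concentration giving a 50% reduction in net protein increase versus untreated control cells over the incubation. TGI (total growth inhibition) and LC50 (50% cell kill) were also derived.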

MOLT-4 = test: Antitumor activity against human MOLT4 cells after 48 hrs by SRB assay; conditions: MOLT-4, 48 h; how it was run: as §1
K562 = test: Antitumor activity against human K562 cells after 48 hrs by SRB assay; conditions: K562, 48 h; how it was run: as §1
NCI-H322M = test: Antitumor activity against human NCI-H322M cells after 48 hrs by SRB assay; how it was run: as §1
A549 = test: Antitumor activity against human A549 cells after 48 hrs by SRB assay; conditions: A549, 48 h; how it was run: as §1
HT-29 = test: Antitumor activity against human HT-29 cells after 48 hrs by SRB assay; conditions: HT-29, 48 h; how it was run: as §1
KM12 = test: Antitumor activity against human KM12 cells after 48 hrs by SRB assay; conditions: KM12, 48 h; how it was run: as §1
SW-620 = test: Antitumor activity against human SW620 cells after 48 hrs by SRB assay; conditions: SW-620, 48 h
How it was run: (§2)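 NCI 60-cell-line secondary screen. Continuous 48 h exposure at five concentration levels. Cell growth estimated by sulforhodamine B protein staining. GI50 taken as the concentration giving 50% reduction in net protein increase relative to untreated control cells over the incubation. TGI (total growth inhibition) and LC50 (50% cell kill) were also derived.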

HCC 2998 = test: Antitumor activity against human HCC2998 cells after 48 hrs by SRB assay; conditions: HCC 2998, 48 h, read-out: LC50 (the source's name)
How it was run: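 NCI 60-cell-line secondary screen: continuous drug exposure for 48 h at five concentration levels (100, 10, 1.0, 0.1 and 0.01). Cell growth was estimated by sulforhodamine B (SRB) protein staining. GI50 is the concentration giving a 50% reduction in net protein increase relative to untreated control cells during the incubation. TGI and LC50 were derived from the same data.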

SF-295 = test: Antitumor activity against human SF295 cells after 48 hrs by SRB assay; conditions: SF-295, 48 h; how it was run: as §1
SF-539 = test: Antitumor activity against human SF539 cells after 48 hrs by SRB assay; conditions: SF-539, 48 h; how it was run: as §1
U-251 = test: Antitumor activity against human U251 cells after 48 hrs by SRB assay; conditions: U-251, 48 h; how it was run: as §2
SNB-19 = test: Antitumor activity against human SNB19 cells after 48 hrs by SRB assay; conditions: SNB-19, 48 h; how it was run: as §1
SNB-75 = test: Antitumor activity against human SNB75 cells after 48 hrs by SRB assay; conditions: SNB-75, 48 h; how it was run: as §1
MDA-MB-435 = test: Antitumor activity against human MDA-MB-435 cells after 48 hrs by SRB assay; conditions: MDA-MB-435, 48 h; how it was run: as §1
UACC-257 = test: Antitumor activity against human UACC257 cells after 48 hrs by SRB assay; conditions: UACC-257, 48 h; how it was run: as §2
UACC-62 = test: Antitumor activity against human UACC62 cells after 48 hrs by SRB assay; conditions: UACC-62, 48 h; how it was run: as §2
SK-MEL-2 = test: Antitumor activity against human SK-MEL-2 cells after 48 hrs by SRB assay; conditions: SK-MEL-2, 48 h; how it was run: as §1
M14 = test: Antitumor activity against human M14 cells after 48 hrs by SRB assay; conditions: M14, 48 h; how it was run: as §1
OVCAR-3 = test: Antitumor activity against human OVCAR3 cells after 48 hrs by SRB assay; conditions: OVCAR-3, 48 h; how it was run: as §1
OVCAR-5 = test: Antitumor activity against human OVCAR5 cells after 48 hrs by SRB assay; conditions: OVCAR-5, 48 h; how it was run: as §1
ACHN = test: Antitumor activity against human ACHN cells after 48 hrs by SRB assay; how it was run: as §1
CAKI-1 = test: Antitumor activity against human Caki1 cells after 48 hrs by SRB assay; conditions: CAKI-1, 48 h; how it was run: as §1
RXF 393 = test: Antitumor activity against human RXF393 cells after 48 hrs by SRB assay; conditions: RXF 393, 48 h; how it was run: as §1
DU-145 = test: Antitumor activity against human DU145 cells after 48 hrs by SRB assay; conditions: DU-145, 48 h; how it was run: as §1
PC-3 = test: Antitumor activity against human PC3 cells after 48 hrs by SRB assay; conditions: PC-3, 48 h; how it was run: as §1
MCF7 = test: Antitumor activity against human MCF7 cells after 48 hrs by SRB assay; conditions: MCF7, 48 h; how it was run: as §1
MDA-MB-231 = test: Antitumor activity against human MDA-MB-231 cells after 48 hrs by SRB assay; conditions: MDA-MB-231, 48 h; how it was run: as §1
BT-549 = test: Antitumor activity against human BT549 cells after 48 hrs by SRB assay; conditions: BT-549, 48 h; how it was run: as §1
T47D = test: Antitumor activity against human T47D cells after 48 hrs by SRB assay; how it was run: as §2
[1] = read-out: LC50 (the source's name)

Question: What does the source list for `COC(=O)c1ccc2c(c1)nc(-c1cc3ccccc3[nH]c1=O)n2-c1cc(C(C)(C)C)[nH]n1`?
Answer: GI50 (HOP-62): 0.996 µM; LC50 (concentration giving 50% cell kill) (HOP-62): > 100 µM; TGI (HOP-62): > 100 µM; GI50 (MOLT-4): 0.445 µM; LC50 (50% net cell kill) (MOLT-4): > 100 µM; TGI (MOLT-4): > 100 µM; GI50 (K562): 1.73 µM; TGI (K562): > 100 µM; CC50 (K562; [1]): > 100 µM; GI50 (NCI-H322M): 0.929 µM; LC50 (50% cell kill) (NCI-H322M): > 100 µM; TGI (NCI-H322M): > 100 µM; GI50 (A549): > 100 µM; TGI (A549): > 100 µM; CC50 (A549; [1]): > 100 µM; GI50 (HT-29): 1.34 µM; LC50 (50% cell kill) (HT-29): > 100 µM; TGI (HT-29): > 100 µM; GI50 (KM12): 1.29 µM; CC50 (KM12; [1]): > 100 µM; TGI (SW-620): > 100 µM; CC50 (SW-620; [1]): > 100 µM; CC50 (HCC 2998): > 100 µM; GI50 (SF-295): 1.23 µM; TGI (SF-295): 25.5 µM; CC50 (SF-295; [1]): > 100 µM; GI50 (SF-539): 4.12 µM; TGI (SF-539): > 100 µM; CC50 (SF-539; [1]): > 100 µM; GI50 (U-251): 0.652 µM; TGI (U-251): > 100 µM; CC50 (U-251; [1]): > 100 µM; GI50 (SNB-19): 7.59 µM; TGI (SNB-19): > 100 µM; CC50 (SNB-19; [1]): > 100 µM; GI50 (SNB-75): 5.42 µM; TGI (SNB-75): 41.5 µM; CC50 (SNB-75; [1]): > 100 µM; TGI (MDA-MB-435): > 100 µM; CC50 (MDA-MB-435; [1]): > 100 µM; TGI (UACC-257): > 100 µM; CC50 (UACC-257; [1]): > 100 µM; TGI (UACC-62): > 100 µM; CC50 (UACC-62; [1]): > 100 µM; GI50 (SK-MEL-2): 2.25 µM; TGI (SK-MEL-2): > 100 µM; CC50 (SK-MEL-2; [1]): > 100 µM; TGI (M14): > 100 µM; CC50 (M14; [1]): > 100 µM; GI50 (OVCAR-3): 6.27 µM; TGI (OVCAR-3): > 100 µM; CC50 (OVCAR-3; [1]): > 100 µM; TGI (OVCAR-5): > 100 µM; CC50 (OVCAR-5; [1]): > 100 µM; GI50 (ACHN): > 100 µM; TGI (ACHN): > 100 µM; CC50 (ACHN; [1]): > 100 µM; GI50 (CAKI-1): 0.476 µM; TGI (CAKI-1): 90.5 µM; CC50 (CAKI-1; [1]): > 100 µM; GI50 (RXF 393): 2.16 µM; TGI (RXF 393): 8.86 µM; CC50 (RXF 393; [1]): > 100 µM; GI50 (DU-145): 2.37 µM; TGI (DU-145): > 100 µM; CC50 (DU-145; [1]): > 100 µM; GI50 (PC-3): 2.27 µM; TGI (PC-3): > 100 µM; CC50 (PC-3; [1]): > 100 µM; GI50 (MCF7): > 100 µM; TGI (MCF7): > 100 µM; CC50 (MCF7; [1]): > 100 µM; GI50 (MDA-MB-231): 4.13 µM; TGI (MDA-MB-231): > 100 µM; CC50 (MDA-MB-231; [1]): > 100 µM; GI50 (BT-549): 4.88 µM; TGI (BT-549): 66.2 µM; CC50 (BT-549; [1]): > 100 µM; GI50 (T47D): > 100 µM; TGI (T47D): > 100 µM; CC50 (T47D; [1]): > 100 µM
